From ChEMBL document CHEMBL4339193, “Phenotypic Screening-Based Identification of 3,4-Disubstituted Piperidine Derivatives as Macrophage M2 Polarization Modulators: An Opportunity for Treating Multiple Sclerosis” (J Med Chem, 2019) come the findings set out here.

A short description of data set [1]: Tmax in Sprague-Dawley rat at 50 mg/kg, po administered as single dose via gavage by LC/MS analysis. It is filed as ADME, organism-based. The following applies: in vivo. The procedure, abridged:
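Single dose given to rats. Venous blood (100 µL) drawn at 0, 0.5, 1, 2, 4, 8 and 12 h. Plasma separated by centrifugation and stored at -20 °C, then compound measured by LC/MS. Cmax, Tmax, t1/2 and AUC derived from the concentration-time data.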

Data set [2] relates to Mus musculus. Description: Antiinflammatory activity in C57BL/6J mouse model of MOG (35 to 55 residues)/pertussis toxin/complete Freund's adjuvant-induced experimental allergic encephalomyelitis assessed as effect on dendritic cell population in draining lymph nodes by measuring change in CD11c level at 200 mg/kg, ig administered daily starting from 7 days post-immunization measured after 13 to 19 days post-immunization by flow cytometry analysis. Format: functional, organism-based. A digest of the protocol:
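MOG35-55/CFA EAE mice were dosed daily in saline from day 7 and sampled between days 13 and 19. Spleens and dLNs were mechanically dissociated to single cells. CNS cells came from collagenase IV digestion and a 70%/30% Percoll gradient. Cells were surface-stained with fluorochrome antibodies, including CD4, CD11b, CD11c and MHC-II, and analysed by flow cytometry.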

In data set [3] the test system is Mus musculus. Description: Inhibition of M1 polarization in C57BL/6J mouse model of MOG (35 to 55 residues)/pertussis toxin/complete Freund's adjuvant-induced experimental allergic encephalomyelitis assessed as CD86 level in CNS at 200 mg/kg, ig administered daily starting from 7 days post-immunization measured after 13 to 19 days post-immunization by flow cytometry analysis (reference value: 26.3%). Also on record: scale not given: the % may be the effect or the level left. Format: functional. A digest of the protocol:
(§1)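 MOG35-55/CFA EAE mice were dosed daily in saline from day 7 and sampled between days 13 and 19. Cells came from spleen and dLN by mechanical dissociation and from CNS by collagenase IV/Percoll. They were stained for F4/80 with CD206 (M2) or CD86 (M1), and each was read by flow cytometry as a percentage of total F4/80+ macrophages.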
(In general: Flow cytometry measures light scatter and fluorescence of single cells or particles in a stream.)

Data set [4] deals with Mus musculus. Description: Induction of M2 polarization in C57BL/6J mouse model of MOG (35 to 55 residues)/pertussis toxin/complete Freund's adjuvant-induced experimental allergic encephalomyelitis assessed as CD206 level in draining lymph nodes at 200 mg/kg, ig administered daily starting from 7 days post-immunization measured after 13 to 19 days post-immunization by flow cytometry analysis (reference value: 6.5%). It is filed as functional. The procedure, abridged:
as §1

Data set [5] relates to Mus musculus. Description: Induction of M2 polarization in C57BL/6J mouse model of MOG (35 to 55 residues)/pertussis toxin/complete Freund's adjuvant-induced experimental allergic encephalomyelitis assessed as CD206 level in spleen at 200 mg/kg, ig administered daily starting from 7 days post-immunization measured after 13 to 19 days post-immunization by flow cytometry analysis (reference value: 23.4%). Format: functional. A digest of the protocol:
as §1

The test system of data set [6] is Mus musculus. Kind of data set: Antiinflammatory activity in C57BL/6J mouse model of MOG (35 to 55 residues)/pertussis toxin/complete Freund's adjuvant-induced experimental allergic encephalomyelitis assessed as reduction in infiltration in spinal cord at 200 mg/kg, ig administered daily starting from 7 days post-immunization measured after 14 days post-immunization by LFB staining based microscopic analysis. It is filed as functional, organism-based. A digest of the protocol:
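EAE mice dosed daily in saline from day 7 were perfused with PBS and fixed in 4% PFA on day 14; spinal cords were taken. For LFB, frozen OCT sections sat 3 h in 0.1% Luxol Fast Blue at 56-60°C, were differentiated in 0.05% lithium carbonate for 10-12 s, cleared in 70% ethanol, dehydrated and mounted. For H&E, paraffin sections were stained to assess inflammation.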

The test system of data set [7] is BMDM. Description: Modulation of M2 polarization in C57BL/6J mouse BMDM cells assessed as up regulation of YM1 expression at 300 nM measured after 4 to 24 hrs by Western blot analysis. Format: functional, cell-based. A digest of the protocol: (§2)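 BMDMs lysed in pH 7.6 buffer with 1% Triton X-100, phosphatase inhibitor and 1 mM PMSF. Proteins separated by SDS-PAGE, blotted to PVDF and probed with anti-Arg-1, anti-Ym1 or anti-TNF-α, then ECL detection; GAPDH as loading control.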
In general terms: A western blot detects proteins with antibodies after separation by electrophoresis.

Data set [8] relates to BMDM. Description: Modulation of M2 polarization in C57BL/6J mouse BMDM cells assessed as up regulation of Arg1 expression at 300 nM measured after 4 to 24 hrs by Western blot analysis. Format: functional, cell-based. A digest of the protocol: as §2
Data set [9] concerns BMDM. Kind of data set: Modulation of M2 polarization in C57BL/6J mouse BMDM cells assessed as up regulation of Fizz1 mRNA expression at 300 nM measured after 24 hrs by qRT-PCR analysis. It is filed as functional, cell-based. A digest of the protocol:
(§3)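 BMDMs treated 24 h with 300 nM compound at 37 °C, 5% CO2. Trizol RNA extraction, then qRT-PCR for Arg1, Mrc1 and Fizz1 mRNA. Mean ± SEM.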
(In general: Quantitative PCR measures a nucleic acid by following its amplification.)

Data set [10] relates to BMDM. Kind of data set: Modulation of M2 polarization in C57BL/6J mouse BMDM cells assessed as up regulation of Mrc1 mRNA expression at 300 nM measured after 24 hrs by qRT-PCR analysis. Format: functional, cell-based. The procedure, abridged:
as §3

In data set [11] the test system is BMDM. Kind of data set: Modulation of M2 polarization in C57BL/6J mouse BMDM cells assessed as up regulation of CD206 expression measured after 24 hrs by FACS analysis. It is filed as functional, cell-based. A digest of the protocol: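 BMDMs exposed to compound (300 nM, or a range of concentrations) for 24 h. Stained for F4/80 and CD206; % CD206+F4/80+ cells read by flow cytometry. Mean ± SEM, at least three independent experiments.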

The test system of data set [12] is RAW264.7. Kind of data set: Inhibition of M1 polarization in mouse RAW264.7 cells assessed as down regulation of IL6R mRNA expression at 300 nM measured after 24 hrs by qRT-PCR analysis. Format: functional, cell-based.
Data set [13] deals with RAW264.7. Kind of data set: Modulation of M2 polarization in mouse RAW264.7 cells assessed as up regulation of PPARGC1A mRNA expression at 300 nM measured after 24 hrs by qRT-PCR analysis. It is filed as functional, cell-based.
The nature of data set [14]: Ratio of AUC (0 to t) to AUC (0 to infinity) in Sprague-Dawley rat at 10 mg/kg, iv administered as single dose […]. It is filed as ADME, organism-based. The note with it: in vivo.
Data set [15] is described as follows: Half life in Sprague-Dawley rat at 10 mg/kg, iv administered as single dose by LC/MS analysis. Format: ADME, organism-based. The note with it: in vivo. A digest of the protocol: (§4)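 Single dose in rats; venous blood (100 µL) drawn at 0, 0.5, 1, 2, 4, 8 and 12 h, plasma separated by centrifugation and held at -20 °C. Compound measured by LC/MS; Cmax, Tmax, t1/2 and AUC derived from the concentration–time data.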

The nature of data set [16]: Cmax in Sprague-Dawley rat at 50 mg/kg, po administered as single dose via gavage by LC/MS analysis. Also on record: dose 50 mg/kg, route oral. Format: ADME, organism-based. The note with it: in vivo. The procedure, abridged: as §4
Data set [17] is described as follows: Half life in Sprague-Dawley rat at 50 mg/kg, po administered as single dose via gavage by LC/MS analysis. The following applies: in vivo. Format: ADME, organism-based. A digest of the protocol: as §4
For data set [18], the system named is RAW264.7. Description: Modulation of M2 polarization in mouse RAW264.7 cells assessed as change in Arg1 mRNA expression at 300 nM measured after 24 hrs by qRT-PCR analysis relative to control. Format: functional. A digest of the protocol:
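RAW264.7 cells (DMEM, 10% FBS) given 300 nM compound for 24 h; IL-4 20 ng/ml as positive control. Arg1 mRNA measured by qRT-PCR; fold change = expression in dosed group / expression in untreated control.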

The nature of data set [19]: Tmax in Sprague-Dawley rat at 10 mg/kg, iv administered as single dose by LC/MS analysis. Format: ADME, organism-based. The note with it: in vivo. A digest of the protocol:
as §4

Usually Tmax stands for the time from dosing to the highest level. What is called half-life is the time in which the quantity being followed falls by half. For orientation: Cmax means the peak of the concentration-time curve.

The source made the active and inactive calls. The rule behind the calls is not given here.

In the case of `Cl.Cn1ncc(Cl)c1-c1ccc(C(=O)N[C@@H]2CNCC[C@H]2c2cccc(F)c2)cc1`, the Tmax in data set [1] came to 3.25 h; in data set [19] it was 4.98 min. Moreover, in the data set on Mus musculus [2], the result was inactive. The Activity was 16.6% with Mus musculus [3], 10.1% in the data set with Mus musculus [4], 37.2% with Mus musculus [5] and “Dose-dependent effect” with BMDM [11]. Besides, the outcome in the data set on Mus musculus [6], with BMDM [7], in the data set on BMDM [8], with BMDM [9], in the data set with BMDM [10] and in the data set with RAW264.7 [13] was Active. Besides, the inhibition entry in the data set with RAW264.7 [12] was “Active”. The “Ratio AUC” value in data set [14] was 98.75%. The half-life in data set [15] is 6.3 h; in data set [17] it was 7.77 h. The compound further registered a Cmax in data set [16] of 313 ng/mL. For the same compound, in the data set with RAW264.7 [18], the “fold change (FC)” value amounted to 13.97.
